For assay [1], the target named is T1, Microtubule-associated protein tau (Homo sapiens, UniProt P10636). Put plainly: Inhibition of His-tagged human brain tau 3R MBD aggregation after 16 hrs by thioflavin T fluorescence method.
Assay [2] concerns the target T1, Microtubule-associated protein tau. Nature of the assay: Inhibition of His-tagged human brain tau 3R MBD aggregation at 10 uM after 16 hrs by thioflavin T fluorescence method. The method, boiled down: (§1)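 His-tagged 3R MBD tau expressed in E. coli BL21(DE3), purified by Ni-chelate chromatography, dialysed against ammonium acetate and freeze-dried. Tau 10 μM plus heparin 10 μM in 50 mM Tris–HCl pH 7.6 with compound (0.1–10 μM, DMSO), incubated 37 °C 16 h in the dark. Background fluorescence read first, then 10 μM ThT added; ThT fluorescence at ex 440/em 486 nm.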

For assay [3], the target named is T2, Amyloid-beta precursor protein (Homo sapiens, UniProt P05067). Put plainly: Inhibition of amyloid beta (1-42) aggregation (unknown origin) after 24 hrs by thioflavin T fluorescence method.
T2 sequence (P05067 whole entry): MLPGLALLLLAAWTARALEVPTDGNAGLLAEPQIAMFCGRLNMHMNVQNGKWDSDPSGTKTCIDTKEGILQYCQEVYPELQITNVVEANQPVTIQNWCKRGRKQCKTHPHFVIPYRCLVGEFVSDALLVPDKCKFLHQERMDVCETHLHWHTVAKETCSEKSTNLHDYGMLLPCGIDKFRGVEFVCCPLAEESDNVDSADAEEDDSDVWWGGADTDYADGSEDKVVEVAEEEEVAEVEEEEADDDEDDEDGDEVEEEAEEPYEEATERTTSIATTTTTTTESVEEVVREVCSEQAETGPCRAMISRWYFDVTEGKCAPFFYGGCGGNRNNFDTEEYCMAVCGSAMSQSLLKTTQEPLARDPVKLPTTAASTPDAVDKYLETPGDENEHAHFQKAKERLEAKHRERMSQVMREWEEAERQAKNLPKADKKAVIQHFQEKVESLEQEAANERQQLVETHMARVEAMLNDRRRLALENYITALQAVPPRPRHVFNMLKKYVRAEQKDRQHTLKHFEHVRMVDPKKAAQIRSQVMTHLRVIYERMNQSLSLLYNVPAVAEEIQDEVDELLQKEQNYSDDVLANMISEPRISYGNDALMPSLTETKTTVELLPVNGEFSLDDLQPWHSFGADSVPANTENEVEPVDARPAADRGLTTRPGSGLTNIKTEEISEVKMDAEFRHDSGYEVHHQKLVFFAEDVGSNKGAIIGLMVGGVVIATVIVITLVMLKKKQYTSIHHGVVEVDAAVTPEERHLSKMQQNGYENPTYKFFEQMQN
Assay [4] deals with T2, Amyloid-beta precursor protein. Put plainly: Inhibition of amyloid beta (1-42) aggregation (unknown origin) at 10 uM after 24 hrs by thioflavin T fluorescence method.
For assay [5] the target is unchanged. Put plainly: Inhibition of amyloid beta (1-42) aggregation (unknown origin) at 1 uM after 24 hrs by thioflavin T fluorescence method.
Assay [6] concerns the target T1, Microtubule-associated protein tau. Nature of the assay: Inhibition of His-tagged human brain tau 3R MBD aggregation at 1 uM after 16 hrs by thioflavin T fluorescence method. The method, boiled down: as §1

T1 sequence (P10636 whole entry): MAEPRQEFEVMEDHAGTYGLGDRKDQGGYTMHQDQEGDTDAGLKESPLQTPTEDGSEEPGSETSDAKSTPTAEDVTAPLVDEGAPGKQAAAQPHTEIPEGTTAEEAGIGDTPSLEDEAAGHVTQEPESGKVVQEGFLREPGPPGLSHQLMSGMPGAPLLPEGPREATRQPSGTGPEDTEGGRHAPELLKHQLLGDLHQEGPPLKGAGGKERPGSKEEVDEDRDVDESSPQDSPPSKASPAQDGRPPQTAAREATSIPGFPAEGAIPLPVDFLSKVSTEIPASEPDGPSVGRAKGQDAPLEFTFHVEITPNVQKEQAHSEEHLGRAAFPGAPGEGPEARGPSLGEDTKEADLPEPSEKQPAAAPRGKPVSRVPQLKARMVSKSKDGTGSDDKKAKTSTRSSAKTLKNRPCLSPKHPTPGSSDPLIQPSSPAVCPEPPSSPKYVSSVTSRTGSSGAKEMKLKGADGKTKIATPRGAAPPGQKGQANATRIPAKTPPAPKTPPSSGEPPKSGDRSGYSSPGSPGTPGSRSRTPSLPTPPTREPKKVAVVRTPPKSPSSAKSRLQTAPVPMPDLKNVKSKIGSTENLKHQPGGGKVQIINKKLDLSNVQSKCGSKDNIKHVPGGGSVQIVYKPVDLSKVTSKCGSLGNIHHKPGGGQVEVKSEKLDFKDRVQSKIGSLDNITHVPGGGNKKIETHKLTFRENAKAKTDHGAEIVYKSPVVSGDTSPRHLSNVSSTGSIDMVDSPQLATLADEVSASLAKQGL

By IC50 is commonly meant the midpoint of a concentration-inhibition curve. Read a low IC50 as greater potency in that assay. As usually defined, the inhibition is the relative decrease from the control value, in per cent. Turning to `N#CC(C#N)=Cc1ccc(-c2ccc(-c3ccc(N(c4ccccc4)c4ccccc4)cc3)s2)s1`, the 50% inhibitory concentration (IC50) in assay [1] and in assay [3] was more than 10 µM throughout. The inhibition in assay [2] was found to be 14%; in assay [4] it was 43%.
`COc1ccc(-c2ccc(-c3ccc(C=C(C#N)C#N)s3)s2)cc1`: the values for the half-inhibitory concentration (IC50) in assay [1] and in assay [3] were more than 10 µM and less than 1 µM, respectively. Also, the inhibition was 28% in assay [2] and 78% in assay [5].
In the case of `CN1C(=O)C(=Cc2ccc(-c3ccc(-c4ccc(N(c5ccccc5)c5ccccc5)cc4)s3)s2)C(=O)N(C)C1=O`, the IC50 in assay [1] and in assay [3] was more than 10 µM in each case. Further, the inhibition is 7% in assay [2] and 18% in assay [4].
For the compound `COc1ccc(-c2ccc(-c3ccc(C=O)s3)s2)cc1`, the 50% inhibitory concentration (IC50) in assay [1] and in assay [3] was more than 10 µM throughout. Moreover, the inhibition amounted to 18% in assay [2] and 0% in assay [4].
With `CC(C)(C)n1c2cc(-c3ccc(N(c4ccccc4)c4ccccc4)cc3)sc2c2sc(-c3ccc(/C=C(\C#N)C(N)=O)s3)cc21`, the concentration for half-maximal inhibition (IC50) in assay [1] and in assay [3] was more than 10 µM each time. Moreover, the inhibition in assay [2] stood at 33%; in assay [4] it was 36%.
As for `N#C/C(=C\c1ccc(-c2ccc(-c3ccc(N(c4ccccc4)c4ccccc4)cc3)s2)s1)C(=O)O`, the figures for the IC50 in assay [1] and in assay [3] were 1.7 µM and less than 0.41 µM, respectively. The compound also registered an inhibition in assay [5] of 82%.
As for `O=c1c(O)c(-c2ccc(O)c(O)c2)oc2c(O)c(O)cc(O)c12` [GOSSYPETIN], the IC50 in assay [1] and in assay [3] was less than 3 µM throughout.
In the case of `COc1ccc(-c2cc3c(s2)c2sc(-c4ccc(/C=C(\C#N)C(N)=O)s4)cc2n3C(C)(C)C)cc1`, the IC50 in assay [1] is 0.3 µM; in assay [3], 0.55 µM.
In the case of `CC(C)(C)n1c2cc(-c3ccc(N(c4ccccc4)c4ccccc4)cc3)sc2c2sc(-c3ccc(C=O)s3)cc21`, the 50% inhibitory concentration (IC50) in assay [1] and in assay [3] was more than 10 µM throughout. Besides, the inhibition in assay [2] came out at 15%; in assay [4], 36%.
`O=Cc1ccc(-c2ccc(-c3ccc(N(c4ccccc4)c4ccccc4)cc3)c3nsnc23)s1`: the IC50 in assay [1] and in assay [3] was more than 10 µM in each case. Besides, the inhibition is 11% in assay [2] and 44% in assay [4].
As for `CN(C)c1ccc2nc3ccc(N)cc3[s+]c2c1`, the 50% inhibitory concentration (IC50) in assay [1] and in assay [3] was less than 3 µM throughout.
In the case of `N#C/C(=C\c1ccc(-c2ccc(-c3ccc(N(c4ccccc4)c4ccccc4)cc3)c3nsnc23)s1)C(N)=O`, the IC50 in assay [1] and in assay [3] was more than 10 µM in each case. In addition, the inhibition in assay [2] came out at 24%; in assay [4], 46%.
`COc1ccc(-c2cc3c(s2)c2sc(-c4ccc(C=C(C#N)C#N)s4)cc2n3C(C)(C)C)cc1`: the IC50 in assay [1] and in assay [3] was more than 10 µM in each case. For the same compound, the inhibition in assay [2] came to 27%; in assay [4] it was 18%.
Consider `O=Cc1ccc(-c2ccc(-c3ccc4[nH]ccc4c3)s2)s1`, for which the IC50 in assay [1] is 1.6 µM; in assay [3], more than 10 µM. This compound also returned an inhibition in assay [4] of 46%.
As for `N#CC(C#N)=Cc1ccc(-c2ccc(-c3ccc(N(c4ccccc4)c4ccccc4)cc3)c3nsnc23)s1`, the half-inhibitory concentration (IC50) in assay [1] and in assay [3] was more than 10 µM in each case. Also, the inhibition in assay [2] came out at 15%; in assay [4] it was 30%.
For the compound `COc1ccc(-c2cc3c(s2)c2sc(-c4ccc(C=O)s4)cc2n3C(C)(C)C)cc1`, the half-maximal inhibitory concentration (IC50) in assay [1] came out at 0.29 µM; in assay [3] it was 0.38 µM. Further, the results for the inhibition in assay [6] and in assay [5] were 74% and 61%, respectively.
In the case of `CC(C)(C)n1c2cc(-c3ccc(N(c4ccccc4)c4ccccc4)cc3)sc2c2sc(-c3ccc(C=C(C#N)C#N)s3)cc21`, the IC50 in assay [1] and in assay [3] was more than 10 µM in each case. Besides, the values for the inhibition in assay [2] and in assay [4] were 18% and 16%, respectively.
Consider `N#C/C(=C\c1ccc(-c2ccc(-c3ccc(N(c4ccccc4)c4ccccc4)cc3)s2)s1)C(N)=O`, for which the values for the IC50 in assay [1] and in assay [3] were more than 10 µM and 1.5 µM, respectively. The compound also had an inhibition in assay [2] of 29%.
On to `CN(C)c1ccc2nc3ccc(=[N+](C)C)cc-3sc2c1` [METHYLENE BLUE CATION], for which the IC50 in assay [3] was 0.55 µM.
Regarding `O=C1NC(=O)C(=Cc2ccc(-c3ccc(-c4ccc(N(c5ccccc5)c5ccccc5)cc4)s3)s2)C(=O)N1`, the concentration for half-maximal inhibition (IC50) in assay [1] and in assay [3] was more than 10 µM each time. Also, the inhibition in assay [2] amounted to 12%; in assay [4] it was 0%.
With `O=Cc1ccc(-c2ccc(-c3ccc(N(c4ccccc4)c4ccccc4)cc3)s2)s1`, the results for the IC50 in assay [1] and in assay [3] were more than 10 µM and 7.1 µM, respectively. Besides, the inhibition in assay [2] stood at 12%.
`CNc1ccc2nc3ccc(N(C)C)cc3[s+]c2c1`: the IC50 in assay [1] and in assay [3] was less than 3 µM throughout.

Values taken from ChEMBL document CHEMBL3352213, “Development of dual targeting inhibitors against aggregations of amyloid-β and tau protein” (Eur J Med Chem, 2014).
